STEP inh – inhibitors of human striatal-enriched phosphatase STEP | AID 588621 | recombinant STEP, OMFP fluorogenic substrate, fluorescence | inhibition, % at 20 µM | P54829 | 0.25% of 360,000 active;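 active = inhibition at 20 µM, scaled per plate between control wells, above about 37%, limit read from the data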
Target sequence (P54829 whole entry, looked up): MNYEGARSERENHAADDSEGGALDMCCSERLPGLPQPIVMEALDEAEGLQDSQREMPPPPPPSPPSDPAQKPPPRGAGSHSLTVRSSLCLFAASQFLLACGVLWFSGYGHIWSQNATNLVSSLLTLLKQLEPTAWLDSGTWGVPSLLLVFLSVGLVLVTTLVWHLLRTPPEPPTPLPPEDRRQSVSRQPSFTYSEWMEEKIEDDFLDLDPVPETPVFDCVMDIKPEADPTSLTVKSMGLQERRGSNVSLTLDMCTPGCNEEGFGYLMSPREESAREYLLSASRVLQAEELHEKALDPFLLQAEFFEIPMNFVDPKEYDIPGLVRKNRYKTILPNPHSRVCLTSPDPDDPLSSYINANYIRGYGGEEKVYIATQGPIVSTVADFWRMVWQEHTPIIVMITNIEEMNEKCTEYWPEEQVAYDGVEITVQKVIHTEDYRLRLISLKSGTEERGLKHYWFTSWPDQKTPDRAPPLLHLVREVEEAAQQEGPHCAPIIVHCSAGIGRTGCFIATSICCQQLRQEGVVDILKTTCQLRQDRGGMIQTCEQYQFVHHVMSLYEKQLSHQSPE
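Measure: Control-normalized % inhibition with plate pattern correction | Test system: STEP phosphatase, cell-free reaction | Medium: pH 6.0 Bis-Tris with DTT and Tween 20 | Technique: Fluorescence, 480/540 nm | Times: Reaction 20 min, ambient temperature | Doses: Single compound dose of 20 µM, 1% DMSO final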
DNMT1 block – inhibitors of human DNMT1 | P26358 | DNMT1 molecular beacon, Hinp1I cleavage, fluorescence | inhibition (reported as % activation of signal), % at 10 µM | 0.83% of 360,000 active | AID 588458; in the data active = inhibition above about 50%
CSN inh – inhibitors of human CSN-mediated cullin deneddylation. 0.38% of 360,000 active. Purified CSN, SCF-Nedd8-OG deneddylation, fluorescence polarization. Q92905. inhibition, % at 12.5 µM;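 active = pattern-corrected inhibition above about 35%, with an unprinted fluorescence ratio check between 0.5 and 1.5, limit read from the data, passing the limit was not always enough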
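Assay system: purified human Csn5 enzyme expressed in HEK293T cells; Input: 0.24 nM Csn5 enzyme, final concentration; Reagent: 10 nM SCFSkp2-Nedd8OG; Compound dosing: 12.5 µM single point; Times: reaction 90 min, room temperature; Technique: fluorescence polarization readout.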
Scp1 inh – inhibitors of human Scp-1 phosphatase | Recombinant Scp1, phosphopeptide, malachite green phosphate absorbance | inhibition, % at 20 µM | 0.88% of 340,000 active;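 active = inhibition above about 50% at 20 µM, limit read from the data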
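assay system = SCP-1 phosphatase catalytic domain, residues 76-261 | buffer or medium = 50 mM Tris acetate pH 5.5, 0.005% Tween-20, 10 mM MgCl2 | incubation = enzyme reaction 45 min at room temperature, colour 5 min, stabilisation 30 min | signal = Phosphate-binding colour reagent, absorbance read at 630 nm | measure = % inhibition at 20 µM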
LMPTP inh – blocks human LMPTP phosphatase. P24666. recombinant LMPTP-A, OMFP fluorogenic substrate, fluorescence intensity. inhibition, % at 20 µM. 0.22% of 360,000 active. AID 651560;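 active = compounds that cut the enzyme signal by at least half of the control window in the single-dose screen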
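Buffer or medium: Bis-Tris pH 6.0, DTT, detergent; Assay system: LMPTP-A enzyme; Quantity: 0.625 nM enzyme; Detection: endpoint fluorescence intensity; Times: 50 min dark incubation at room temperature; Controls: substrate-only low control, DMSO enzyme-plus-substrate high control; Doses: single 20 µM dose; Read-out: percent inhibition versus substrate-only and uninhibited controls; Reagent: 400 µM OMFP.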
SUMO1 PPI mod – modulators of human SUMO1-mediated protein-protein interactions; P63165; SUMO1 binding to a labelled peptide, TR-FRET, 1 h; inhibition, % at 20 µM; 0.33% of 360,000 active; AID 602429; in the data active = inhibition above about 37%
Target sequence (P63165 whole entry, looked up): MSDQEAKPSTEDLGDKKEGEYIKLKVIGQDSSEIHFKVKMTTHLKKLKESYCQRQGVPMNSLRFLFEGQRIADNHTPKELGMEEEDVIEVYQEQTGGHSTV
Beacon interf DR – counter-screen for DNMT1 inhibitors: spectral interference, dose response | shares compounds with DNMT1 block | molecular beacon fluorescence | IC50, µM | 200 tested, under 10 active | AID 602382; call rule not given here
DNMT1 confirm – DNMT1 inhibition confirmation, single concentration; shares compounds with DNMT1 block; DNMT1 molecular beacon HinP1I cleavage, fluorescence; inhibition, % at 10 µM; 8% of 2,300 active; AID 602385;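 active = average inhibition of at least 30% in the single-concentration confirmation test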
Beacon interf – shows spectral interference in the DNMT1 beacon assay; shares compounds with DNMT1 block; DNMT1 molecular beacon spectral interference counterscreen, fluorescence 485/520; activation (fluorescence interference), % at 10 µM; 1% of 2,300 active; AID 602387;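 active = activation of at least 30% at 10 µM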;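 note: DNMT1 catalytic domain with a HinP1I cleavage step and a FAM/dabcyl DNA beacon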
Large screens that a line does not name were inactive (follow-up assays come after a bar, where shown). Sampled rows, rich in hits. Any-hit rate of the full collection: about 2%.

CC(=O)OCC1=C(C(=O)O)N2C(=O)[C@@H](NC(=O)Cc3ccccc3)[C@H]2SC1	none
CCOc1ccc(-c2nnc3sc(COc4ccc(Cl)cc4)nn23)cc1	DNMT1 block 58 | DNMT1 confirm inactive | Beacon interf inactive
CC1CN(C(=O)c2cc3cc(Br)ccc3[nH]2)CC(C)O1 (stereo not drawn)	none
O=C1C2CC=C(Cl)CC2C(=O)N1CCCCCCN1C(=O)C2CC=C(Cl)CC2C1=O (stereo not drawn)	DNMT1 block 61, Scp1 inh 71 | DNMT1 confirm inactive | Beacon interf inactive
COc1ccc(-c2cc(-c3ccccc3)c(C#N)c(S(C)=O)n2)cc1 (stereo not drawn)	none
CCCCCC(=O)NNC(=O)c1ccc(F)cc1	none
COc1ccc(CCNC(=O)CCC(=O)N2CCOc3ccccc32)cc1OC	none
Cc1cc(C)c(S(=O)(=O)Nc2ccc(C(=O)O)cc2)cc1S(=O)(=O)Nc1ccc(C(=O)O)cc1	none
CCOC(=O)c1c(CSc2ccccc2)n(C)c2cc(Br)c(OC)c(O)c12	none
Cc1ccc(NC(=O)COC(=O)c2cc(C)nc3ccccc23)c([N+](=O)[O-])c1	DNMT1 block 64 | DNMT1 confirm inactive | Beacon interf inactive
Cc1nn(Cc2ccccc2Cl)c(C)c1NC(=O)c1noc2c1CCCCC2	none
Cc1onc(-c2c(F)cccc2Cl)c1C(=O)NCCc1ccncc1	none
Cc1nc2cc(-c3ccccc3)nn2c(C)c1CCC(=O)NC(C)c1ccc2c(c1)OCCO2 (stereo not drawn)	none
Cc1cccc(C(=O)OCC(=O)N2CC(C)OC(C)C2)c1C (stereo not drawn)	none
Cc1ccc(C)c(SCC(=O)NC(=O)NC2CCCC2)c1	DNMT1 block 74 | DNMT1 confirm inactive | Beacon interf inactive
CC(C)c1ccc(N(CC(=O)NC(C)(C)C)C(=O)CCC(=O)Nc2nccs2)cc1	none
Cn1ccsc1=NC(=O)c1ccc([N+](=O)[O-])o1	DNMT1 block 59, Scp1 inh 65 | DNMT1 confirm inactive | Beacon interf inactive
N#CCCN(C(=O)COC(=O)COc1ccccc1Cc1ccccc1)c1ccccc1	DNMT1 block 60 | DNMT1 confirm inactive | Beacon interf inactive
O=C(Nc1nccs1)c1ccc(NC(=O)C2CC=CCC2C(=O)O)cc1 (stereo not drawn)	none
c1ccc(Cn2c(SCc3nc4ccccc4s3)nnc2-c2ccco2)cc1	DNMT1 block 104, CSN inh 45 | DNMT1 confirm inactive | Beacon interf inactive
CCOc1ccc(-c2nnc3sc(COc4ccc(C)cc4)nn23)cc1	none
CC1=NN(c2ccc(Cl)cc2)C(=O)/C1=C\c1cccn1-c1ccc(S(N)(=O)=O)cc1	none
O=C(CSc1nnc(SCc2ccccc2)s1)N/N=C/C=C/c1ccco1	DNMT1 block 98, Scp1 inh 83 | DNMT1 confirm inactive | Beacon interf inactive
Cc1oc(-c2ccc(Cl)cc2)cc1-c1nn2c(-c3ccoc3C)nnc2s1	DNMT1 block 93, CSN inh 36 | DNMT1 confirm inactive | Beacon interf inactive
Cc1cc(C)n2nc(C(=O)N/N=C/c3ccccc3Cl)nc2n1	none
CCCCN(CCO)CCCC	none
COc1ccc(-c2cc3nc4ccccc4n3c(N)c2C#N)cc1	STEP inh 62, DNMT1 block 52, LMPTP inh 58, SUMO1 PPI mod 87 | DNMT1 confirm inactive | Beacon interf inactive
COc1ccc(C(C)C)cc1S(=O)(=O)NC1CCCC1	none
COC(=O)c1cc(C#N)c(=O)[nH]c1C	DNMT1 block 89 | DNMT1 confirm inactive | Beacon interf inactive
Cc1c(/C=N/NC(=O)c2cc(Br)ccc2O)c(=O)n(C)c(=O)n1C	none
CNC(=O)COC(=O)c1cc(-c2ccco2)nc2ccccc12	DNMT1 block 56, Scp1 inh 76 | DNMT1 confirm inactive | Beacon interf inactive
CCn1cc(C(=O)O)c(=O)c2cnc(N3CCN(C(=S)Nc4ccccc4)CC3)nc21	none
O=C(O)c1ccc(C(=O)c2ccc3c(c2)C(=O)N(CCO)C3=O)cc1	DNMT1 block 88 | DNMT1 confirm inactive | Beacon interf inactive
Cc1ccc(C(=O)N[C@H](C(=O)OCc2cc(=O)n3c(n2)sc2ccccc23)C(C)C)cc1	DNMT1 block 84 | DNMT1 confirm inactive | Beacon interf inactive
O=C(NC(=S)NNC(=O)c1ccccc1O)c1ccc(F)cc1	none
Cc1cc[n+](CC(=O)c2cccc([N+](=O)[O-])c2)c2ccccc12	DNMT1 block 53 | Beacon interf DR inactive | DNMT1 confirm 43 | Beacon interf inactive
Cc1cccnc1NC(=O)CNC(=O)C12CC3CC(CC(C3)C1)C2	none
Cn1c(SCC(=O)c2cc(Cl)c(Cl)s2)nnc1-c1ccco1	DNMT1 block 52 | DNMT1 confirm inactive | Beacon interf inactive
O=C(O)COn1c(-c2ccccc2)nc2ccc([N+](=O)[O-])cc21	DNMT1 block 66, Scp1 inh 81 | DNMT1 confirm inactive | Beacon interf inactive
Cc1nc(C)c(C(=O)Nc2ncc([N+](=O)[O-])s2)o1	DNMT1 block 69 | DNMT1 confirm inactive | Beacon interf inactive
Cn1c(=O)c(Nc2ccc(O)cc2)c2c3c(cccc31)C(=O)c1ccccc1-2	DNMT1 block 62 | DNMT1 confirm inactive | Beacon interf inactive
COc1cccc(=O)c2c(C)n(CC(=O)c3ccccc3)c(C)c12	DNMT1 block 63 | DNMT1 confirm inactive | Beacon interf inactive
COc1cc(C)c(Br)cc1S(=O)(=O)NCCN1CCOCC1	none
Cc1ccc(-c2nn(C)c(=O)c3ccccc23)cc1S(=O)(=O)NCCN1CCOCC1	none
O=C(Nc1cccc(Cl)c1)c1cc2c(=O)n3ccccc3nc2s1	DNMT1 block 62 | DNMT1 confirm inactive | Beacon interf inactive
CC(C)=CCC[C@](C)(OC1OC(COC2OCC(O)C(O)C2O)C(O)C(O)C1O)C1CC[C@]2(C)C1C(O)CC1[C@@]3(C)CCC(O[C@@H]4O[C@H](CO)C(O)C(O)C4O[C@@H]4OC(CO)C(O)C(O)C4O)C(C)(C)C3CC[C@]12C (stereo partly drawn)	none
CCOc1cc(C(=O)OCC(=O)c2c[nH]c3ccccc23)ccc1OCC(=O)N1CCOCC1	none
COc1ccc(NC(=O)N(C)C[C@@H]2OCc3cn(nn3)CCCC(=O)N([C@@H](C)CO)C[C@H]2C)cc1	DNMT1 block 63 (no result: Scp1 inh) | DNMT1 confirm inactive | Beacon interf inactive
Cc1cc(C)n(C(=O)c2ccc([N+](=O)[O-])cc2Cl)n1	none
COc1ccc(-n2nc(C(=O)NCC(=O)NCCCN3CCN(C)CC3)c3ccccc3c2=O)cc1	none
